Test results published in ChEMBL document CHEMBL1124298, “Synthesis and antineoplastic activity of 5-aryl-2,3-dihydropyrrolo[2,1-b]thiazole-6,7-dimethanol 6,7-bis(isopropylcarbamates)” (J Med Chem, 1988).

Legend:
HL-60 [1] = assay: Growth inhibitory activity against HL-60 human promyelocytic leukemia cell line relative to NSC-278214; format: functional
HL-60 [2] = assay: Concentration required to reduce cell number (HL-60 human promyelocytic leukemia cell line) on day 7 by 50%; format: functional, cell-based; settings: HL-60, 168 h
Outline: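 HL-60 cells were grown in RPMI 1640 with 10% heat-inactivated FBS at 37 °C in humidified 10% CO2, resuspended at 10⁵/mL, and given drug. Drug was dissolved in DMSO, with at most 0.2% DMSO in the culture. Cells were counted by Coulter counter on day 7. IC50 is the concentration that reduced cell number by 50%. Values are from three experiments.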

SMILES | IC50 (HL-60 [2]) [nM] | Potency (HL-60 [1])
CC(C)NC(=O)OCc1c(COC(=O)NC(C)C)c(-c2ccc(Cl)cc2)n2c1SCC2 | 850 | 1.76
CC(C)NC(=O)OCc1c(COC(=O)NC(C)C)c(-c2ccc(Cl)c(Cl)c2)n2c1SCC2 | 1900 | 0.79
CC(C)NC(=O)OCc1ccccc1COC(=O)NC(C)C | > 300000 | <0.005
CC(C)NC(=O)OCc1c(COC(=O)NC(C)C)c(-c2ccc(F)cc2)n2c1SCC2 | 1600 | 0.94

Second part, led by results:

IC50 (HL-60 [2]) [nM] | SMILES | Potency (HL-60 [1])
1500 | CC(C)NC(=O)OCc1c(COC(=O)NC(C)C)c(-c2ccccc2)n2c1SCC2 | 1
1500 | CC(C)NC(=O)OCc1c(COC(=O)NC(C)C)c(-c2ccc(Cl)c(Cl)c2)n2c1CCC2 | 1
